Compound activity as filed in PubChem.
CHRM1 antagonist – antagonists of human M1 muscarinic receptor; AID 588852; 360,000 tested, 1.3% active; inhibition, % at 3 µM; CHO-K1 hM1, Fluo-8 calcium fluorescence, ACh EC80 antagonist;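 active = percent inhibition above its own plate's cutoff, namely the mean of that plate's compound wells plus 3 SD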;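 note: peak over basal fluorescence ratio during 140 s after agonist addition; 0% = ACh EC80 plus DMSO and 100% = DMSO alone without agonist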
CHRM1 agonist – agonists of human M1 muscarinic receptor; activation, % at 3 µM; CHO-K1 hM1, Fluo-8 calcium fluorescence, agonist mode; 0% DMSO, 100% acetylcholine EC100; AID 588814; P11229; 360,000 tested, 0.33% active;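 active = activation above the run's mean compound activation plus 3 SD, cut at about 16% in these data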;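 note: peak over basal fluorescence ratio within a 140 s kinetic read after compound addition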
TAAR1 agonist – agonists of human TAAR1; activation, % at 3 µM; 360,000 tested, 0.99% active; Q96RJ0; CHO RD-HGA16 TAAR1, Fluo-8 calcium fluorescence; vehicle wells 0%, saturating PEA agonist 100%;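 active = activation above the mean activation of all test compounds in the run plus 3 SD, cut at about 38% in these data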
Target sequence (Q96RJ0 whole entry, looked up): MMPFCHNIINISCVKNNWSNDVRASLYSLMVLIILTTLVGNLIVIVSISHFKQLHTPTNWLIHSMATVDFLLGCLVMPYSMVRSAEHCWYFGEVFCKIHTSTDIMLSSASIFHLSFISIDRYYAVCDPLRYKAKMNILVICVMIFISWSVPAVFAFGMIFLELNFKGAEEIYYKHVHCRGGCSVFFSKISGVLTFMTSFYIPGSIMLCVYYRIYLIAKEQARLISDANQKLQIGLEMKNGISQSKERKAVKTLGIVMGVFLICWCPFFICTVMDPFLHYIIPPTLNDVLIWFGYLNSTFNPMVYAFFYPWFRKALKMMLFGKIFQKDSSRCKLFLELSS
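Test system: RD-HGA16 (CHO) cells co-expressing Gα16 and hTAAR1 / Benchmarks: DMSO vehicle as 0%, PEA at EC100 as 100% / Repeats: no replicates (n 1) / Measure: % activation from peak over basal fluorescence ratio, DMSO-to-PEA scaled / Timing: 17-24 h plating, Fluo-8 75 min 37 °C, 30 min RT / Technique: kinetic Fluo-8 calcium fluorescence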
CHRM1 PAM – potentiates human M1 receptor response to acetylcholine; 360,000 tested, 0.088% active; AID 588819; CHO-K1 hM1, Fluo-8 calcium fluorescence, ACh EC20; 0% = ACh EC20, 100% = maximal ACh; P11229; activation, % at 3 µM; in the data active = activation above about 19%, passing the limit was not always enough
TAAR1 antagonist – human TAAR1 antagonism. Q96RJ0. CHO RD-HGA16 TAAR1, Fluo-8 calcium fluorescence, antagonist. inhibition, % at 3 µM. 360,000 tested, 1.5% active. AID 624466;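 active = inhibition above a per-plate cutoff, the mean inhibition of test compounds on that plate plus 3 SD, cut at about 49% in these data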;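 note: 0% = DMSO plus EC80 beta-PEA response and 100% = DMSO alone without agonist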
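Material: CHO RD-HGA16 cells bearing hTAAR1; compound dosing: one-point dosing, 3 µM nominal final; schedule: dye loading 75 min at 37 °C, then 30 min room temperature; measured by: calcium fluorescence with Fluo-8; control set: vehicle and agonist controls; replication: n of 1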
Active calls of the source: *; nt = no result given. Most compounds without a hit are left out; they make up all but 3.4% or so of the library.

SMILES	CHRM1 antagonist	CHRM1 agonist	TAAR1 agonist	CHRM1 PAM	TAAR1 antagonist
CCC(C)N(C)Cc1cccc(C2(O)CCN(S(=O)(=O)c3ccc(F)c(C)c3)CC2)c1 (stereo unspecified)	81*	-11	0	-27	8
Cc1cc(C(F)(F)F)c2c(N)c(C(=O)NC3CC3)sc2n1	-10	-3	11	3	-24
COc1cccc(NC(=O)CN(C)C(=O)c2cc(-c3ccccc3)nn2-c2ccccc2)c1	-28	-1	5	24*	-3
COc1ccc(-c2cnc3c(NC(C)=O)cc(-c4cc(F)ccc4OC)cn23)cc1OC	1	17*	19	22	14
COc1cccc(CN2CCCC(C(=O)c3ccc4c(c3)OCO4)C2)c1O (stereo unspecified)	41*	-7	3	-24	8
COc1ccc(NC(=O)c2nc(C)c(C3(C)CC(c4ccccc4)=NO3)s2)cc1 (stereo unspecified)	11	-5	10	-10	28
Cc1nccn1-c1ccc(NC(=O)[C@H]2O[C@@H](n3ccc(N)nc3=O)[C@H](O)[C@@H]2O)cc1	nt	nt	5	nt	-15
C=CC[C@@H](CC(=O)N(CCO)Cc1ccccc1)C(=O)N[C@@H](COC(=O)[C@@H](CC=C)CC(=O)OC(C)(C)C)Cc1c[nH]c2ccccc12	6	1	14	6	55*
CCc1nc2ccc(C(=O)Nc3cccc(NS(C)(=O)=O)c3)cn2c1N(C)Cc1nccn1C	-4	-10	1	0	-15
c1ccc(OCCOCCN2CCc3ccccc3C2)cc1	2	-10	23	-3	-8
CO[C@H]1CN(C)C(=O)c2cc(NC(=O)c3cc(C)on3)ccc2OC[C@@H](C)N(C(=O)C2CC2)C[C@H]1C	nt	nt	0	nt	-3
CCCCCc1cc(O)c2c(C)cc(=O)oc2c1	8	-2	23	-9	-14
N#CCC(=O)Nc1ccc(C(=O)OCC(=O)c2c[nH]c3ccccc23)cc1	-3	-2	43*	1	23
O=C(NCC(c1ccco1)N1CCCC1)c1ccc(S(=O)(=O)Nc2ccc(F)cc2)cc1 (stereo unspecified)	50*	-1	40*	-25	-7
COc1cc(-c2cc(C(=O)Nc3cc(S(=O)(=O)N4CCOCC4)ccc3C)c3ccccc3n2)cc(OC)c1OC	16	-2	17	-1	49*
COc1ccc(NC(=O)c2cc(-c3ccco3)nc3ccccc23)cc1	16	-4	6	-7	16
COc1ccc(NC(=O)CCNC(=O)C2CCN(S(=O)(=O)c3ccc(OC)cc3)CC2)cc1	-5	-1	1	7	-10
O=C(N[C@H](C(=O)N1CCC[C@H]1C(=O)NCCc1ccccc1Cl)c1ccccc1)c1ccc(Cl)c(Cl)c1	nt	nt	4	nt	44
CC(=O)Nc1ccc(/C=N/N2CCCCC2)cc1	13	35*	3	-15	-15
C=CC(=O)NC1CCCCN(CCC)C1=O (stereo unspecified)	nt	nt	0	nt	2
O=C(NCC(c1ccccc1Cl)N1CCCC1)c1ccc(N2CCCC2=O)cc1 (stereo unspecified)	56*	-8	2	-25	-36
CCN(CC)S(=O)(=O)c1ccc(N2CCOCC2)c(NC(=O)c2cccc3c(=O)c(C)c(-c4ccccc4)oc23)c1	25	-3	9	-9	54*
CC(=O)C1=C(C)Nc2ncnn2C1c1ccc(F)cc1 (stereo unspecified)	-29	0	1	13	-32
COCCN1Cc2cc(C(=O)OC)c3c(c2C1=O)c1cc(OC)ccc1n3S(=O)(=O)c1ccc(F)cc1	nt	nt	0	nt	-5
CC(C)(C)OC(=O)N1CCCC(C(=O)Nc2cccc(C(=O)NCCc3ccccc3)c2)C1 (stereo unspecified)	-5	9	13	2	49*
SMILES	CHRM1 antagonist	CHRM1 agonist	TAAR1 agonist	CHRM1 PAM	TAAR1 antagonist
CS(=O)(=O)c1nc(-c2ccc(Br)cc2)cc(-c2ccccc2)c1C#N	-3	-2	3	3	48
CC1CN(C(=O)c2ccc(NS(=O)(=O)c3ccc(C(C)(C)C)cc3)cc2)CC(C)O1 (stereo unspecified)	19	39*	16	-3	-8
Cc1ccccc1CN1C(=O)CN(S(C)(=O)=O)CC1(C)C(=O)NC(C)C (stereo unspecified)	nt	nt	1	nt	-11
CN1CCN(c2nc3c(c(=O)n(C)c(=O)n3C)n2Cc2cccc3ccccc23)CC1	-11	-6	6	6	-24
Cc1ccc(OCC(=O)N2CCCCC2)c(Br)c1	-23	-1	8	27*	-6
O=C(NCc1ccccc1)C1c2ccccc2OCC(=O)N1CCc1c[nH]c2ccccc12 (stereo unspecified)	nt	nt	4	nt	5
CCC1CCCCN1CCCNC(=O)C1CCC(CNS(=O)(=O)c2c(C)cc(C)cc2C)CC1 (stereo unspecified)	63*	-6	3	-21	1
OC(CNCc1ccccc1)c1ccccc1 (stereo unspecified)	-1	-3	3	-1	4
Cc1cc2c(cc1C)-n1nnnc1C(N1CCN(C(=O)OCc3ccccc3)CC1)C(=O)N2 (stereo unspecified)	nt	nt	21	nt	5
Cc1cc(=O)n2c3ccccc3n(CC(O)CN3CCN(Cc4ccccc4)CC3)c2c1C#N (stereo unspecified)	45*	-6	4	-22	28
Cc1nc2ccccc2c(=O)n1CCc1ccccc1	-10	-8	4	-2	5
COCOc1cccc(CN2CCC(C)(Oc3ccc(C(C)=O)cc3)C2)c1 (stereo unspecified)	29*	-9	-1	-10	6
COC(=O)N[C@H]1CC=C[C@@H]1Cc1cccc(Oc2ccccc2)c1	nt	nt	2	nt	-19
CCOC(=O)N1CCC(NC(=O)Cc2ccccc2)CC1	-15	-4	8	9	-15
CCN(CC)c1ccc(S(=O)(=O)N2CCOCC2)cc1NC(=O)COC(=O)/C=C/c1ccc(O)c(OC)c1	6	-1	9	-2	45
O=C(CCc1ccccn1)N1CCCC(Nc2ccc(F)cc2)C1 (stereo unspecified)	-5	0	0	4	-16
CCCCCCCCN1C(=O)[C@H](CC(=O)NCc2ccc(C)o2)C[C@@]2(C(=O)OCC)CCC=C12	nt	nt	-2	nt	6
CCOc1cc(C(=O)OCC(=O)Nc2ccc(F)cc2Cl)ccc1OCC(=O)N1CCOCC1	-11	-2	2	9	-19
CCCN1C(=O)S/C(=C/c2ccc(N3CCOCC3)o2)C1=O	7	18*	19	-4	22
O=C(CCCC(=O)NN=Cc1ccc(Cl)cc1Cl)NN=Cc1ccc(Cl)cc1Cl	-2	-3	4	-2	-14
CCCCn1c(=O)[nH]c2nc3cc(N)ccc3nc2c1=O	23	25*	28	-10	24
CCn1c(C)c(C(C)=O)c(N2CCCC2)nc1=S	40*	-4	0	-18	-1
CCN(CC)c1ccc(C(=C2C=CC(=[N+](CC)CC)C=C2)c2ccccc2)cc1	97*	26*	29	-34	105*
COC(=O)C1=C(C)N(Cc2ccccc2)C(=NCc2cccc(Cl)c2)N[C@H]1c1ccccc1	-2	-3	nt	-1	nt
Cc1cccc(/C(N)=N/OC(=O)CCc2ccccc2)c1	31*	-5	1	-23	-11
